Experimental data from different studies.
Each line is one published result; the experiments were not run side by side.
Target: Mitogen-activated protein kinase kinase kinase 20 (MAP3K20, Homo sapiens, UniProt Q9NYL2)

`Cc1c(NC(=O)c2cc(C(N)=O)nc3cc(F)ccc23)c(C(F)(F)F)nn1Cc1ccc(C(C)(C)C)cc1` has a remaining binding of 100% (cell-free assay, competition with immobilised ligand; 1 µM).
With `COc1cnc(Nc2cccc(S(N)(=O)=O)c2)nc1N1CCN(c2ccccc2)C(=O)C1` the remaining binding was 100% (binding, competition with immobilised ligand; 1 µM).
`C[C@@H]1CCN(c2nccc(-c3cnn4ncccc34)n2)C1` has a remaining binding of 100% (binding; 1 µM).
`O=C(Nc1c[nH]nc1C(=O)NC1CCNCC1)c1cc(F)cc(F)c1` has a remaining binding of 100% (binding, competition with immobilised ligand; 1 µM).
The remaining binding of `CS(=O)(=O)NCC[C@H](NC(=O)c1cncc2c1cnn2-c1ccc(F)cc1)c1ccnc(S(C)(=O)=O)c1` is reported as 88% (cell-free assay, competition with immobilised ligand; 1 µM).
The remaining binding of `O=C(c1ccc(Nc2ncc(Cl)c(-c3ccc(Cl)s3)n2)cc1)N1CCC(N2CCCC2)CC1` is reported as 65% (binding, competition with immobilised ligand; 1 µM).
For `CNC(=O)[C@@H]1CC[C@@H](n2c(-c3ccc4cnccc4c3)nc3ccc(C(=O)NCc4cccc(C(N)=O)c4)cc32)C1`, the remaining binding was 100% (binding, competition with immobilised ligand; 1 µM).
The remaining binding of `Cc1cc(-n2nc(Cc3cc(F)cc(C(F)(F)F)c3)nc2C)ccc1C(N)=O` is reported as 99% (cell-free assay, competition with immobilised ligand; 1 µM).
With `CCN1CCN(Cc2ccc(C(=O)Nc3ccc(C)c(Oc4ccc5c(c4)CC(=O)N5)c3)cc2C(F)(F)F)CC1` the remaining binding was 100% (binding, competition with immobilised ligand; 1 µM).
`O=C(NCCCN1CCOCC1)c1ccc(Nc2nccc(-c3cc4ccccc4s3)n2)cc1` has a remaining binding of 62% (binding, competition with immobilised ligand; 1 µM).
`FC(F)(F)Oc1cccc(-c2cnc3ccc(-c4ccncc4)nn23)c1` has a remaining binding of 20% (binding, competition with immobilised ligand; 5 µM).
The remaining binding of `CN(C(=O)c1ccccc1)c1cc(N(C)c2ccc3c(c2)CCc2ccc(C(=O)NCCN4CCOCC4)cc2C3=O)ccc1F` is reported as 82% (cell-free assay, competition with immobilised ligand; 1 µM).
`CN(CCCC(F)(F)F)c1nccc(-c2cnn3ncccc23)n1` has a remaining binding of 88% (binding; 1 µM).
`COc1ncc2cc3ccccc3nc2c1C#N` gave a remaining binding of 80% (cell-free assay, competition with immobilised ligand; 5 µM).
The remaining binding of `Cc1cnn2ncc(-c3ccnc(N(C)C)n3)c2c1` is reported as 95% (binding; 1 µM).
`O=C(NCc1ncc(C(F)(F)F)cc1Cl)c1ccc2c(c1)C1(CCS(=O)(=O)CC1)[C@H](C1CC1)N2S(=O)(=O)c1ccc(F)cc1` has a remaining binding of 100% (cell-free assay, competition with immobilised ligand; 1 µM).
`CN(C)c1ncc(F)c(-c2cnn3ncccc23)n1` has a remaining binding of 96% (binding; 1 µM).
`O=C(NCCCN1CCOCC1)c1ccc(Nc2ncc(Cl)c(-c3ccc(Cl)s3)n2)cc1` gave a remaining binding of 69% (binding, competition with immobilised ligand; 1 µM).
The remaining binding of `CN(C)c1nccc(-c2cnc3ncccn23)n1` is reported as 89% (binding; 1 µM).
`Cc1c(NC(=O)c2cc(C(N)=O)nc3cc(F)ccc23)c(C(F)(F)F)nn1Cc1ccc(C#N)cc1` has a remaining binding of 100% (cell-free assay, competition with immobilised ligand; 1 µM).
For `N[C@@H]1CCN(c2nccc(-c3cnn4ncccc34)n2)C1`, the remaining binding was 100% (binding; 1 µM).
`CCOC(=O)c1cc2cc(-c3cc(C(=O)NCc4ccc(C(=O)O)cc4)nn3C)ccc2[nH]1` gave a remaining binding of 87% (cell-free assay, competition with immobilised ligand; 0.1 µM).
